What was measured:
Format in all cases: functional, cell-based
[1] = test system: NALM-6; test: Cytotoxicity against human NALM6 cells after 48 hrs by MTT assay; conditions: NALM-6, 48 h
Method in brief: (§1)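 HL-60 (promyelocytic) and NALM-6 (lymphoblastic) human leukemia cells in RPMI 1640 with 10% heat-inactivated FBS, streptomycin/penicillin, 37 °C, 5% CO2; exponentially growing cells seeded 8 × 10^3/well. Compounds from fresh DMSO stocks diluted in medium, 10^-7 to 10^-3 M, 46 h, then MTT 2 h; formazan dissolved in 20% SDS/50% DMF pH 4.7, A562/630. IC50 from concentration-response curves, ≥3 experiments.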

[2] = test system: L1210; test: Cytotoxicity against mouse L1210 cells after 48 hrs by MTT assay; conditions: L1210, 48 h
Method in brief: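 Mouse L-1210 leukemia cells in RPMI 1640 with 10% FCS, gentamycin 50 µg/mL and 0.02 M HEPES; seeded at 1.5 × 10^3 cells/mL, drug added after 24 h, then 48 h further incubation. Cell number relative to untreated control by tetrazolium dye method; IC50 from concentration-survival curves by non-linear (quasi-Newton) fitting, mean of at least three experiments.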

[3] = test system: HL-60; test: Cytotoxicity against human HL60 cells after 48 hrs by MTT assay; conditions: HL-60, 48 h; method in brief: as §1

SMILES: C=C1C(=O)OC(C)CC1c1ccccc1OC (stereo not drawn)
- IC50 [1]: 6.26 µM
- IC50 [2]: 2.1 µM
- IC50 [3]: 6.44 µM

SMILES: C=C1C(=O)OC(C)CC1C(C)C (stereo not drawn)
- IC50 [1]: 56.4 µM
- IC50 [2]: 44.4 µM
- IC50 [3]: 61.2 µM

SMILES: C=C1C(=O)OC(C)CC1C1CCCCC1 (stereo not drawn)
- IC50 [1]: 15.8 µM
- IC50 [2]: 13 µM
- IC50 [3]: 40.6 µM

SMILES: C=C1C(=O)OC(C)CC1c1ccc([N+](=O)[O-])cc1 (stereo not drawn)
- IC50 [1]: 3.42 µM
- IC50 [2]: 1.2 µM
- IC50 [3]: 6.12 µM

SMILES: C=C1C(=O)OC(C)CC1c1ccc(Br)cc1 (stereo not drawn)
- IC50 [1]: 4.51 µM
- IC50 [2]: 1.75 µM
- IC50 [3]: 4.77 µM

SMILES: C=C1C(=O)OC(C)CC1c1ccc(OC)cc1 (stereo not drawn)
- IC50 [1]: 5.76 µM
- IC50 [2]: 0.8 µM
- IC50 [3]: 5.95 µM

SMILES: C=C1C(=O)OC(C)CC1c1ccc2c(c1)OCO2 (stereo not drawn)
- IC50 [1]: 5.46 µM
- IC50 [2]: 7 µM
- IC50 [3]: 5.52 µM

SMILES: C=C1C(=O)O[C@H](C)[C@@H]1c1ccc([N+](=O)[O-])cc1
- IC50 [1]: 3.77 µM
- IC50 [2]: 1.9 µM
- IC50 [3]: 21.7 µM

SMILES: C=C1C(=O)O[C@H](C)[C@@H]1c1ccc2c(c1)OCO2 (relative stereo)
- IC50 [1]: 4.7 µM
- IC50 [2]: 1.4 µM
- IC50 [3]: 33.3 µM

SMILES: C=C1C(=O)O[C@H](C)[C@@H]1c1ccc(OC)cc1 (relative stereo)
- IC50 [1]: 5.59 µM
- IC50 [2]: 4.4 µM
- IC50 [3]: 4.82 µM

SMILES: C=C1C(=O)O[C@H](C)[C@@H]1c1ccc(C)cc1 (relative stereo)
- IC50 [1]: 5.97 µM
- IC50 [2]: 5.5 µM
- IC50 [3]: 5.62 µM

SMILES: C=C1C(=O)O[C@@H](C)[C@@H]1c1ccc(OC)cc1 (relative stereo)
- IC50 [1]: 5.42 µM
- IC50 [2]: 1.95 µM
- IC50 [3]: 5.56 µM

SMILES: C=C1C(=O)O[C@@H](C)[C@@H]1c1ccc(C)cc1 (relative stereo)
- IC50 [1]: 4.39 µM
- IC50 [2]: 1.5 µM
- IC50 [3]: 5.01 µM

SMILES: C=C1C(=O)O[C@H](C)[C@@H]1c1ccc(Br)cc1 (relative stereo)
- IC50 [1]: 4.25 µM
- IC50 [2]: 7.8 µM
- IC50 [3]: 4.28 µM

SMILES: C=C1C(=O)O[C@@H](C)[C@@H]1c1ccc2c(c1)OCO2 (relative stereo)
- IC50 [1]: 5 µM
- IC50 [2]: 0.8 µM
- IC50 [3]: 5.35 µM

SMILES: C=C1C(=O)O[C@@H](C)[C@@H]1c1ccc(Br)cc1 (relative stereo)
- IC50 [1]: 1.1 µM
- IC50 [2]: 0.58 µM
- IC50 [3]: 6.66 µM

— ChEMBL document CHEMBL1154747, “Synthesis and cytotoxic evaluation of beta-alkyl or beta-aryl-delta-methyl-alpha-methylene-delta-lactones. Comparison with the corresponding gamma-lactones” (Eur J Med Chem, 2010)
